Test results from ChEMBL document CHEMBL4359864, “The synthesis and in vitro biological evaluation of novel fluorinated tetrahydrobenzo[j]phenanthridine-7,12-diones against Mycobacterium tuberculosis” (Eur J Med Chem, 2019).
Converted amounts (≈) assume the structure as drawn.

Tests used:
[1] = system: Escherichia coli; assay: Antibacterial activity against Escherichia coli ATCC 8739 incubated for 24 hrs by resazurin dye based fluorimetric assay; assay type: functional, organism-based; conditions: ATCC 8739, ATCC 8739, 24 h
Method in brief: (§1)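 Resazurin microtiter assay: compounds from 10 mM DMSO stock, twofold serial dilutions from 64 µM final in growth medium, in triplicate. Inoculum from frozen glycerol stocks. Exposure 24 h, or 7 days for Mtb H37Ra (7H9 + 0.5% glycerol + 10% OADC). Then 0.01% resazurin was added and plates were incubated at 37°C until pink. Fluorescence read at ex 550/em 590 nm; mean of triplicates.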

[2] = system: Pseudomonas aeruginosa; assay: Antibacterial activity against Pseudomonas aeruginosa ATCC 9027 incubated for 24 hrs by resazurin dye based fluorimetric assay; assay type: functional, organism-based; conditions: ATCC 9027, 24 h; method in brief: as §1
[3] = system: Klebsiella pneumoniae; assay: Antibacterial activity against Klebsiella pneumoniae ATCC 13883 incubated for 24 hrs by resazurin dye based fluorimetric assay; assay type: functional, organism-based; conditions: ATCC 13883, 24 h; method in brief: as §1
[4] = system: Enterococcus faecium; assay: Antibacterial activity against Enterococcus faecium ATCC 19434 incubated for 24 hrs by resazurin dye based fluorimetric assay; assay type: functional, organism-based; conditions: ATCC 19434, 24 h; method in brief: as §1
[5] = system: Staphylococcus aureus; assay: Antibacterial activity against Staphylococcus aureus ATCC 6538 incubated for 24 hrs by resazurin dye based fluorimetric assay; assay type: functional, organism-based; conditions: ATCC 6538, 24 h; method in brief: as §1
[6] = system: Streptococcus pneumoniae; assay: Antibacterial activity against Streptococcus pneumoniae ATCC BAA-334 incubated for 24 hrs by resazurin dye based fluorimetric assay; assay type: functional, organism-based; conditions: ATCC BAA-334, 24 h; method in brief: as §1
[7] = system: Mycobacterium tuberculosis; assay: Antibacterial activity against Mycobacterium tuberculosis H37Ra ATCC 25177 incubated for 7 days by resazurin dye based fluorimetric assay; assay type: functional, organism-based; conditions: H37Ra ATCC 25177, 168 h; method in brief: as §1
[8] = system: Mycobacterium tuberculosis; assay: Antimycobacterial activity against Mycobacterium tuberculosis H37Ra lux incubated for 7 days by luminometric assay; assay type: functional, organism-based; conditions: 168 h
Method in brief: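 Twofold serial dilutions in 7H9/OADC/glycerol, in triplicate, inoculated with a suspension of 10.000 RLU per mL. After 7 days, n-decanal (1% v/v in ethanol) was added and luminescence read. IC50 and MIC (90% growth reduction) were derived from the mean of triplicates.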

[9] = Cytotoxicity against mouse J774A.1 cells assessed as reduction in cell viability incubated for 24 hrs by neutral red uptake assay; assay type: cell-based, J774.A1
Method in brief: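 J774A.1 cells in DMEM + 10% iFCS, 37°C, 5% CO2, seeded at 40.000 cells/well and left overnight. Twofold dilutions from 128 µM final; 24 h exposure. Neutral red uptake for 3 h, dye extracted with 1:1 ethanol/acetic acid, OD read at 530 nm (reference 620 nm). CC50 = 50% reduction in uptake; mean of triplicates.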

[10] = Selectivity index, ratio of […] for cytotoxicity against mouse J774A.1 cells; assay type: toxicity, cell-based; conditions: read-out: Selectivity Index
[11] = system: Mycobacterium marinum; assay: Antimycobacterial activity against Mycobacterium marinum NCTC 2275 by resazurin dye based fluorimetric assay; assay type: functional, organism-based
Method in brief: (§2)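 Resazurin microtiter method as for the bacterial panel. Mycobacteria grown in 7H9 with 10% OADC and 0.5% glycerol; for BCG, 0.05% Tween 80 replaced the glycerol. Cultures were sonicated and needle-passed to single cells. Incubation at 37°C, or 32°C for M. marinum. Fluorescence read at ex 550/em 590 nm; mean of triplicates.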

[12] = Antimycobacterial activity against Mycobacterium avium subsp. avium ATCC 25291 by resazurin dye based fluorimetric assay; assay type: functional; method in brief: as §2
[13] = target: T1, CYP450 (Homo sapiens, UniProt P04798+P05177+P05181+P08684+P10632+P10635+P11509+P11712+P13584+P20813+P20815+P20853+P24462+P24903+P33260+P33261+P51589+P78329+P98187+Q02928+Q08477+Q16678+Q16696+Q5TCH4+Q6VVX0+Q7Z449+Q8TAV3+Q96SQ9+Q9HB55); assay: Microsomal stability in human liver microsomes assessed as CYP450-mediated metabolism by measuring compound remaining at 5 uM and measured for 15 mins in presence of NADPH by UPLC-MS/MS analysis (reference value: 100%); assay type: ADME; conditions: read-out: Stability
Method in brief: (§3)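 Compound at 5 µM with 0.5 mg/mL liver microsomes in PBS. Phase I was started with 1 mM NADPH; phase II used 2 mM UDPGA. Diclofenac served as reference. Samples taken at 0, 15, 30 and 60 min were quenched in ice-cold acetonitrile, centrifuged at 4°C and analysed by LC-MS. Mean of at least two replicates ± SD.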

[14] = target: T1, CYP450; assay: Microsomal stability in human liver microsomes assessed as CYP450-mediated metabolism by measuring compound remaining at 5 uM and measured for 30 mins in presence of NADPH by UPLC-MS/MS analysis (reference value: 100%); assay type: ADME; conditions: read-out: Stability; method in brief: as §3
[15] = target: T1, CYP450; assay: Microsomal stability in human liver microsomes assessed as CYP450-mediated metabolism by measuring compound remaining at 5 uM and measured for 60 mins in presence of NADPH by UPLC-MS/MS analysis (reference value: 100%); assay type: ADME; conditions: read-out: Stability; method in brief: as §3
[16] = target: T2, UGT (Homo sapiens, UniProt O60656+O75310+O75795+P06133+P0DTE4+P0DTE5+P16662+P19224+P22309+P22310+P35503+P35504+P36537+P54855+Q6UWM9+Q9BY64+Q9HAW7+Q9HAW8+Q9HAW9); assay: Microsomal stability in human liver microsomes assessed as UGT-mediated metabolism by measuring compound remaining at 5 uM and measured for 15 mins in presence of UDPGA by UPLC-MS/MS analysis (reference value: 100%); assay type: ADME; conditions: read-out: Stability; method in brief: as §3
[17] = target: T2, UGT; assay: Microsomal stability in human liver microsomes assessed as UGT-mediated metabolism by measuring compound remaining at 5 uM and measured for 30 mins in presence of UDPGA by UPLC-MS/MS analysis (reference value: 100%); assay type: ADME; conditions: read-out: Stability; method in brief: as §3
[18] = target: T2, UGT; assay: Microsomal stability in human liver microsomes assessed as UGT-mediated metabolism by measuring compound remaining at 5 uM and measured for 60 mins in presence of UDPGA by UPLC-MS/MS analysis (reference value: 100%); assay type: ADME; conditions: read-out: Stability; method in brief: as §3
[19] = system: CYP450; assay: Microsomal stability in mouse liver microsomes assessed as CYP450-mediated metabolism by measuring compound remaining at 5 uM and measured for 15 mins in presence of NADPH by UPLC-MS/MS analysis (reference value: 100%); assay type: ADME; conditions: read-out: Stability; method in brief: as §3
[20] = system: CYP450; assay: Microsomal stability in mouse liver microsomes assessed as CYP450-mediated metabolism by measuring compound remaining at 5 uM and measured for 30 mins in presence of NADPH by UPLC-MS/MS analysis (reference value: 100%); assay type: ADME; conditions: read-out: Stability; method in brief: as §3
[21] = system: CYP450; assay: Microsomal stability in mouse liver microsomes assessed as CYP450-mediated metabolism by measuring compound remaining at 5 uM and measured for 60 mins in presence of NADPH by UPLC-MS/MS analysis (reference value: 100%); assay type: ADME; conditions: read-out: Stability; method in brief: as §3
[22] = system: UGT; assay: Microsomal stability in mouse liver microsomes assessed as UGT-mediated metabolism by measuring compound remaining at 5 uM and measured for 15 mins in presence of UDPGA by UPLC-MS/MS analysis (reference value: 100%); assay type: ADME; conditions: read-out: Stability; method in brief: as §3
[23] = system: UGT; assay: Microsomal stability in mouse liver microsomes assessed as UGT-mediated metabolism by measuring compound remaining at 5 uM and measured for 30 mins in presence of UDPGA by UPLC-MS/MS analysis (reference value: 100%); assay type: ADME; conditions: read-out: Stability; method in brief: as §3
[24] = system: UGT; assay: Microsomal stability in mouse liver microsomes assessed as UGT-mediated metabolism by measuring compound remaining at 5 uM and measured for 60 mins in presence of UDPGA by UPLC-MS/MS analysis (reference value: 100%); assay type: ADME; conditions: read-out: Stability; method in brief: as §3

SMILES	IC50 [1] [µM]	IC50 [2] [µM]	IC50 [3] [µM]	IC50 [4] [µM]	IC50 [5] [µM]	IC50 [6] [µM]	IC50 [7] [µM]	IC50 [8] [µM]	MIC90 [8] [µM]	CC50 at 24 h [9] [µM]	selectivity ratio [10]	IC50 [11] [µM]	IC50 [12] [µM]	remaining at 0.25 h, 5 µM [13] [%]	remaining at 0.5 h, 5 µM [14] [%]	remaining at 1 h, 5 µM [15] [%]	remaining at 0.25 h, 5 µM [16] [%]	remaining at 0.5 h, 5 µM [17] [%]	remaining at 1 h, 5 µM [18] [%]	remaining at 0.25 h, 5 µM [19] [%]	other results
O=C1C2=C(C(=O)c3c1cnc1ccc(C(F)(F)F)cc31)C1CCC2C1 (configuration not stated)	> 64	> 64	> 64	> 64	> 64	> 64	2 to 4	2.51	9.23 (≈ 3.17 µg/mL)	108	11.8	45.5	8.51	100	100	100	100	74	69	100	remaining at 0.5 h, 5 µM [20]: 100%; remaining at 1 h, 5 µM [21]: 100%; remaining at 0.25 h, 5 µM [22]: 87%; remaining at 0.5 h, 5 µM [23]: 81%; remaining at 1 h, 5 µM [24]: 78%
NNC(=O)c1ccncc1 [ISONIAZID]	–	–	–	–	–	–	< 0.25	0.11	0.31 (≈ 0.0425 µg/mL)	–	–	–	–	–	–	–	–	–	–	–	–
O=C1C2=C(C(=O)c3c1cnc1cc(F)ccc31)C1CCC2C1 (configuration not stated)	> 64	> 64	> 64	> 64	> 64	32 to 64	1 to 2	1.8	10.2 (≈ 3 µg/mL)	35.2	3.44	3.22	0.43	100	100	100	79	76	60	100	remaining at 0.5 h, 5 µM [20]: 100%; remaining at 1 h, 5 µM [21]: 100%; remaining at 0.25 h, 5 µM [22]: 89%; remaining at 0.5 h, 5 µM [23]: 88%; remaining at 1 h, 5 µM [24]: 73%
O=C(O)Cc1ccccc1Nc1c(Cl)cccc1Cl [DICLOFENAC]	–	–	–	–	–	–	–	–	–	–	–	–	–	45	23	5	22	16	13	–	–
C[C@H]1c2cccc(O)c2C(=O)C2=C(O)[C@]3(O)C(=O)C(C(N)=O)=C(O)[C@@H](N(C)C)[C@@H]3[C@@H](O)[C@@H]21 [DOXYCYCLINE]	–	–	–	–	< 0.25	> 0.25	–	–	–	–	–	–	–	–	–	–	–	–	–	–	–
CN[C@H](CC(C)C)C(=O)N[C@H]1C(=O)N[C@@H](CC(N)=O)C(=O)N[C@H]2C(=O)N[C@H]3C(=O)N[C@H](C(=O)N[C@H](C(=O)O)c4cc(O)cc(O)c4-c4cc3ccc4O)[C@H](O)c3ccc(c(Cl)c3)Oc3cc2cc(c3O[C@@H]2O[C@H](CO)[C@@H](O)[C@H](O)[C@H]2O[C@H]2C[C@](C)(N)[C@H](O)[C@H](C)O2)Oc2ccc(cc2Cl)[C@H]1O [VANCOMYCIN]	–	–	–	> 0.5	–	–	–	–	–	–	–	–	–	–	–	–	–	–	–	–	–
